In brackets after ≈: the same amount, converted by molar mass.
Assays:
[1] = tested on: Human immunodeficiency virus 1; assay: Antiviral activity against HIV1 3B in human MT4 cells assessed as protection against virus-induced cytopathogenicity by MTT assay; format: functional, organism-based; set-up: Activity: concentration or dose not given beside the values; settings: for IC50: Human immunodeficiency virus 1, 3B, MT4
Summary of the method: (§1)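 MT-4 cells at 6 × 10⁵ cells/ml infected with HIV-1 IIIB or HIV-2 ROD at 100–300 CCID50; compounds in serial five-fold dilutions, triplicate mock- and virus-infected wells. MTT viability read at 540 and 690 nm after 5 days, median OD of three wells; EC50 = 50% protection from viral cytopathic effect.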

[2] = tested on: Human immunodeficiency virus 2; assay: Antiviral activity against HIV2 ROD in human MT4 cells assessed as protection against virus-induced cytopathogenicity by MTT assay; format: functional, organism-based; set-up: Activity: concentration or dose not given beside the values; settings: for IC50: Human immunodeficiency virus 2, ROD, MT4; summary of the method: as §1
[3] = Cytotoxicity against human MT4 cells by MTT assay; format: cell-based
Summary of the method: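 Mock-infected MT-4 cells (6 × 10⁵ cells/ml) with serial five-fold compound dilutions in triplicate; MTT reduction read at 540 and 690 nm after 5 days, median OD of three wells; CC50 = concentration reducing OD540 of mock-infected control by 50%.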

[4] = Cytotoxicity against human HeLa cells; format: cell-based
Summary of the method: (§2)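 Uninfected cell cultures exposed to test compounds alongside antiviral assays; minimum cytotoxic concentration (MCC) = concentration causing a microscopically detectable alteration of cell morphology.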

[5] = tested on: Vesicular stomatitis virus; assay: Antiviral activity against vesicular stomatitis virus in human HeLa cells assessed as inhibition of virus-induced cytopathogenicity; format: functional
Summary of the method: (§3)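 Confluent cell monolayers (E6SM, HEL, HeLa or Vero, per line) inoculated with 100 CCID50 virus; 1 h adsorption, residual virus removed, then incubated with compound at 400, 200, 100 … µg/ml. Cytopathicity scored once complete in untreated virus controls; MIC = concentration inhibiting virus-induced cytopathicity.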

Coxsackievirus B4 [6] = assay: Antiviral activity against Coxsackie virus B4 in human HeLa cells assessed as inhibition of virus-induced cytopathogenicity; format: functional; settings: Enterovirus B; summary of the method: as §3
[7] = tested on: Respiratory syncytial virus; assay: Antiviral activity against respiratory syncytial virus in human HeLa cells assessed as inhibition of virus-induced cytopathogenicity; format: functional; summary of the method: as §3
[8] = Cytotoxicity against human E6SM cells; format: cell-based; settings: E6SM cells; summary of the method: as §2
[9] = Cytotoxicity against human HEL cells assessed as alteration of cell morphology; format: cell-based; summary of the method: as §2
Human alphaherpesvirus 1 [10] = assay: Antiviral activity against HSV1 KOS in human E6SM cells assessed as reduction of virus-induced cytopathogenicity; format: functional; settings: Human alphaherpesvirus 1, KOS; summary of the method: as §3
Human alphaherpesvirus 1 [11] = assay: Antiviral activity against HSV1 KOS in human HEL cells assessed as reduction of virus-induced cytopathogenicity; format: functional; settings: Human alphaherpesvirus 1, KOS; summary of the method: as §3
Human alphaherpesvirus 2 [12] = assay: Antiviral activity against HSV2 G in human E6SM cells assessed as reduction of virus-induced cytopathogenicity; format: functional; settings: Human alphaherpesvirus 2, G; summary of the method: as §3
Human alphaherpesvirus 2 [13] = assay: Antiviral activity against HSV2 G in human HEL cells assessed as reduction of virus-induced cytopathogenicity; format: functional; settings: Human alphaherpesvirus 2, G; summary of the method: as §3
[14] = tested on: Vesicular stomatitis virus; assay: Antiviral activity against in Vesicular stomatitis virus in human E6SM cells assessed as reduction of virus-induced cytopathogenicity; format: functional; summary of the method: as §3
[15] = tested on: Vesicular stomatitis virus; assay: Antiviral activity against in Vesicular stomatitis virus in human HEL cells assessed as reduction of virus-induced cytopathogenicity; format: functional; summary of the method: as §3
Human alphaherpesvirus 1 [16] = assay: Antiviral activity against thymidine kinase deficient and acyclovir resistant HSV1 KOS in human E6SM cells assessed as reduction of virus-induced cytopathogenicity; format: functional; settings: Human alphaherpesvirus 1, KOS; summary of the method: as §3
Human alphaherpesvirus 1 [17] = assay: Antiviral activity against thymidine kinase deficient and acyclovir resistant HSV1 KOS in human HEL cells assessed as reduction of virus-induced cytopathogenicity; format: functional; settings: Human alphaherpesvirus 1, KOS; summary of the method: as §3
Vero = assay: Cytotoxicity against african green monkey Vero cells; format: cell-based; settings: chlorocebus sabaeus; summary of the method: as §2
Coxsackievirus B4 [18] = assay: Antiviral activity against Coxsackie virus B4 in african green monkey Vero cells assessed as reduction of virus-induced cytopathogenicity; format: functional; settings: Enterovirus B; summary of the method: as §3
Punta Toro virus = assay: Antiviral activity against Punta Toro virus in african green monkey Vero cells assessed as reduction of virus-induced cytopathogenicity; format: functional; summary of the method: as §3
Human betaherpesvirus 5 [19] = assay: Antiviral activity against human cytomegalovirus AD169 infected HEL cells assessed as reduction in virus plaque formation; format: functional, organism-based; settings: Human betaherpesvirus 5, AD169, HEL
Human betaherpesvirus 5 [20] = assay: Antiviral activity against human cytomegalovirus Davis infected HEL cells assessed as reduction in virus plaque formation; format: functional, organism-based; settings: Human betaherpesvirus 5, Davis
Human alphaherpesvirus 3 [21] = assay: Antiviral activity against TK+ VZV OKA infected HEL cells assessed as reduction in virus plaque formation; format: functional, organism-based; settings: Human alphaherpesvirus 3, OKA
Human alphaherpesvirus 3 [22] = assay: Antiviral activity against TK- VZV 07/1 infected HEL cells assessed as reduction in virus plaque formation; format: functional, organism-based; settings: Human alphaherpesvirus 3, 07/1, HEL
Human respirovirus 3 = assay: Antiviral activity against Parainfluenza 3 virus in african green monkey Vero cells assessed as reduction of virus-induced cytopathogenicity; format: functional; summary of the method: as §3
[23] = tested on: Mammalian orthoreovirus 1; assay: Antiviral activity against Reo virus 1 in african green monkey Vero cells assessed as reduction of virus-induced cytopathogenicity; format: functional; summary of the method: as §3
Sindbis virus = assay: Antiviral activity against Sindbis virus in african green monkey Vero cells assessed as reduction of virus-induced cytopathogenicity; format: functional; summary of the method: as §3
[24] = Cytotoxicity against human HEL cells assessed as reduction of cell growth; format: cell-based
Summary of the method: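 HEL cells; CC50 = compound concentration reducing cell growth by 50%.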

| Structure (SMILES) | MCC [4] [µg/mL] | MIC [5] [µg/mL] | MIC (Coxsackievirus B4 [6]) [µg/mL] | MIC [7] [µg/mL] | MCC [8] [µg/mL] | MCC [9] [µg/mL] | MIC (Human alphaherpesvirus 1 [10]) [µg/mL] | MIC (Human alphaherpesvirus 1 [11]) [µg/mL] | MIC (Human alphaherpesvirus 2 [12]) [µg/mL] | MIC (Human alphaherpesvirus 2 [13]) [µg/mL] | MIC [14] [µg/mL] | MIC [15] [µg/mL] | MIC (Human alphaherpesvirus 1 [16]) [µg/mL] | MIC (Human alphaherpesvirus 1 [17]) [µg/mL] | Activity (Vero) [µg/mL] | MIC (Coxsackievirus B4 [18]) [µg/mL] | MIC (Punta Toro virus) [µg/mL] | EC50 (Human alphaherpesvirus 3 [21]) [µg/mL] | EC50 (Human alphaherpesvirus 3 [22]) [µg/mL] | MIC (Human respirovirus 3) [µg/mL] | also measured |
| --- | --- | --- | --- | --- | --- | --- | --- | --- | --- | --- | --- | --- | --- | --- | --- | --- | --- | --- | --- | --- | --- |
| CCNC(=S)Nc1ccc(OCc2n[nH]c(=S)n2-c2ccccc2)cc1 | 400 | > 80 | > 80 | > 80 | > 400 | > 400 | > 400 | > 400 | > 400 | > 400 | > 400 | > 400 | > 400 | > 400 | 400 | 80 (≈ 208 µM) | > 80 | > 100 | > 100 | > 80 | Activity [1]: 1%; IC50 [1]: > 15 µg/mL; Activity [2]: 11%; IC50 [2]: > 19.4 µg/mL; CC50 [3]: 22 µg/mL (≈ 57.1 µM); EC50 (Human betaherpesvirus 5 [19]): > 100 µg/mL; EC50 (Human betaherpesvirus 5 [20]): > 100 µg/mL; MIC [23]: > 80 µg/mL; MIC (Sindbis virus): > 80 µg/mL; CC50 [24]: > 50 µg/mL |
| Cn1c(COc2ccc(N)cc2)n[nH]c1=S | > 400 | > 400 | > 400 | > 400 | > 400 | > 400 | 400 (≈ 1690 µM) | 400 (≈ 1690 µM) | 80 (≈ 339 µM) | 80 (≈ 339 µM) | > 400 | > 400 | 80 (≈ 339 µM) | 80 (≈ 339 µM) | 16 | > 3.2 | > 3.2 | > 100 | > 100 | > 3.2 | Activity [1]: 2.5%; IC50 [1]: > 125 µg/mL; Activity [2]: 4%; IC50 [2]: > 125 µg/mL; CC50 [3]: ≥ 119 µg/mL; EC50 (Human betaherpesvirus 5 [19]): > 100 µg/mL; EC50 (Human betaherpesvirus 5 [20]): > 100 µg/mL; MIC [23]: > 3.2 µg/mL; MIC (Sindbis virus): > 3.2 µg/mL; CC50 [24]: > 50 µg/mL |
| C=CCNC(=S)Nc1ccc(OCc2n[nH]c(=S)n2-c2ccccc2)cc1 | 400 | > 80 | > 80 | > 80 | > 400 | > 400 | 240 (≈ 604 µM) | 240 (≈ 604 µM) | 240 (≈ 604 µM) | 240 (≈ 604 µM) | 240 (≈ 604 µM) | 240 (≈ 604 µM) | 240 (≈ 604 µM) | 240 (≈ 604 µM) | 400 | 48 (≈ 121 µM) | > 80 | > 100 | > 100 | > 80 | Activity [1]: 1.5%; IC50 [1]: > 92.3 µg/mL; Activity [2]: 0.5%; IC50 [2]: > 103 µg/mL; CC50 [3]: 107 µg/mL (≈ 269 µM); EC50 (Human betaherpesvirus 5 [19]): > 100 µg/mL; EC50 (Human betaherpesvirus 5 [20]): > 100 µg/mL; MIC [23]: > 80 µg/mL; MIC (Sindbis virus): > 80 µg/mL; CC50 [24]: > 50 µg/mL |
| C=CCn1c(COc2ccc(NC(=S)NC)cc2)n[nH]c1=S | 400 | > 80 | > 80 | > 80 | > 400 | > 400 | > 400 | > 400 | > 400 | > 400 | > 400 | > 400 | > 400 | > 400 | 400 | > 80 | > 80 | > 100 | > 100 | > 80 | Activity [1]: 1%; IC50 [1]: > 101 µg/mL; Activity [2]: 3.5%; IC50 [2]: > 110 µg/mL; CC50 [3]: 108 µg/mL (≈ 323 µM); EC50 (Human betaherpesvirus 5 [19]): > 100 µg/mL; EC50 (Human betaherpesvirus 5 [20]): > 100 µg/mL; MIC [23]: > 80 µg/mL; MIC (Sindbis virus): > 80 µg/mL; CC50 [24]: > 50 µg/mL |
| S=C(Nc1ccccc1)Nc1ccc(OCc2n[nH]c(=S)n2-c2ccccc2)cc1 | 80 | > 16 | > 16 | > 16 | 400 | 400 | > 80 | > 80 | > 80 | > 80 | > 80 | > 80 | > 80 | > 80 | 80 | > 16 | > 16 | 26 (≈ 60 µM) | 39 (≈ 90 µM) | > 16 | Activity [1]: 5.5%; IC50 [1]: > 30.6 µg/mL; Activity [2]: 4.5%; IC50 [2]: > 41.5 µg/mL; CC50 [3]: 44.1 µg/mL (≈ 102 µM); EC50 (Human betaherpesvirus 5 [19]): > 20 µg/mL; EC50 (Human betaherpesvirus 5 [20]): 37 µg/mL (≈ 85.3 µM); MIC [23]: > 16 µg/mL; MIC (Sindbis virus): > 16 µg/mL; CC50 [24]: > 50 µg/mL |
| O=c1[nH]c(=O)n([C@H]2C[C@H](O)[C@@H](CO)O2)cc1/C=C/Br [BRIVUDINE] | ≥ 400 | > 400 | > 400 | > 400 | > 400 | > 400 | 0.0768 (≈ 0.231 µM) | 0.0768 (≈ 0.231 µM) | 80 (≈ 240 µM) | 80 (≈ 240 µM) | > 400 | > 400 | > 400 | > 400 | > 400 | > 400 | > 400 | 0.02 (≈ 0.06 µM) | 25 (≈ 75 µM) | > 400 | MIC [23]: > 400 µg/mL; MIC (Sindbis virus): > 400 µg/mL |

— ChEMBL document CHEMBL1149790, “Synthesis of some novel thiourea derivatives obtained from 5-[(4-aminophenoxy)methyl]-4-alkyl/aryl-2,4-dihydro-3H-1,2,4-triazole-3-thiones and evaluation as antiviral/anti-HIV and anti-tuberculosis agents” (Eur J Med Chem, 2008)
